Assay results published in ChEMBL document CHEMBL4602735, “Discovery of (1H-Pyrazolo[3,4-c]pyridin-5-yl)sulfonamide Analogues as Hepatitis B Virus Capsid Assembly Modulators by Conformation Constraint” (J Med Chem, 2020).
Blank lines part the entries; values can stand above or below the molecule they belong to. Active and inactive are the calls of the source. The rule behind the calls is not given here.

Tests used:
[1] = Solubility in pH 5.8 phosphate buffer at 1 mg at 25 degC by HPLC analysis; type: physicochemical
Procedure, shortened: (§1)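 Solubility determined in water or 0.067 M phosphate buffer at pH 5.8, 6.8 and 7.4. Values are reported in mg/mL; ND means below the detection limit.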

[2] = AUC in C57BL/6 mouse plasma at 200 mg/kg, po measured from 5 mins to 24 hrs by HPLC analysis; type: ADME, organism-based; design: time 0.083-24 hr, dose 200 mg/kg, route oral
Procedure, shortened: (§2)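 Male C57BL/6 mice, n=3. Dosing 20 mg/kg i.v. or 100 mg/kg p.o. of parent; prodrug p.o. at 100 or 200 mg/kg. The parent compound was measured in blood/plasma and in liver from 5 min onward. Readouts were Cmax, Tmax, t1/2, CL, AUC and oral bioavailability.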

[3] = Cmax in C57BL/6 mouse blood at 100 mg/kg, po measured from 5 mins to 24 hrs by HPLC analysis; type: ADME, organism-based; design: dose 100 mg/kg, route oral; procedure, shortened: as §2
[4] = Drug level in C57BL/6 mouse liver at 100 mg/kg, po measured after 5 mins by HPLC analysis; type: ADME, organism-based; settings: in vivo
[5] = Tmax in C57BL/6 mouse liver at 100 mg/kg, po measured from 5 mins to 24 hrs by HPLC analysis; type: ADME, organism-based
Procedure, shortened: (§3)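 Male C57BL/6 mice, single oral dose of prodrug at 100 or 200 mg/kg; blood and liver levels of the parent compound measured over time; N=3; Tmax taken from the concentration–time profiles.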

[6] = Solubility in water at 1 mg at 25 degC by HPLC analysis; type: physicochemical; procedure, shortened: as §1
[7] = AUC in C57BL/6 mouse plasma at 100 mg/kg, po measured from 5 mins to 24 hrs by HPLC analysis; type: ADME, organism-based; design: time upper 24 hr, dose 100 mg/kg, time lower 0.083 hr, route oral; procedure, shortened: as §2
[8] = Oral bioavailability in C57BL/6 mouse liver at 200 mg/kg measured from 5 mins to 24 hrs by HPLC analysis; type: ADME, organism-based; procedure, shortened: as §2
[9] = Solubility in pH 7.4 phosphate buffer at 1 mg at 25 degC by HPLC analysis; type: physicochemical; procedure, shortened: as §1
[10] = Cmax in C57BL/6 mouse liver at 100 mg/kg, po measured from 5 mins to 24 hrs by HPLC analysis; type: ADME, organism-based; design: dose 100 mg/kg, route oral; settings: in vivo; procedure, shortened: as §2
[11] = Oral bioavailability in C57BL/6 mouse liver at 100 mg/kg measured from 5 mins to 24 hrs by HPLC analysis; type: ADME, organism-based; procedure, shortened: as §2
[12] = Solubility in pH 6.8 phosphate buffer at 1 mg at 25 degC by HPLC analysis; type: physicochemical; procedure, shortened: as §1
[13] = AUC in C57BL/6 mouse liver at 100 mg/kg, po measured from 5 mins to 24 hrs by HPLC analysis; type: ADME, organism-based; design: time 0.083-24 hr, dose 100 mg/kg, route oral; settings: in vivo; procedure, shortened: as §2
[14] = Half life in mouse plasma by HPLC analysis; settings: in vitro
[15] = Tmax in C57BL/6 mouse blood at 100 mg/kg, po measured from 5 mins to 24 hrs by HPLC analysis; type: ADME, organism-based; procedure, shortened: as §3
[16] = Cmax in C57BL/6 mouse blood at 200 mg/kg, po measured from 5 mins to 24 hrs by HPLC analysis; type: ADME, organism-based; design: dose 200 mg/kg, route oral; procedure, shortened: as §2
[17] = AUC in C57BL/6 mouse liver at 200 mg/kg, po measured from 5 mins to 24 hrs by HPLC analysis; type: ADME, organism-based; design: time upper 24 hr, dose 200 mg/kg, time lower 0.083 hr, route oral; settings: in vivo; procedure, shortened: as §2
[18] = Cmax in C57BL/6 mouse liver at 200 mg/kg, po measured from 5 mins to 24 hrs by HPLC analysis; type: ADME, organism-based; design: dose 200 mg/kg, route oral; settings: in vivo; procedure, shortened: as §2
[19] = Tmax in C57BL/6 mouse liver at 200 mg/kg, po measured from 5 mins to 24 hrs by HPLC analysis; type: ADME, organism-based; procedure, shortened: as §3
[20] = Tmax in C57BL/6 mouse blood at 200 mg/kg, po measured from 5 mins to 24 hrs by HPLC analysis; type: ADME, organism-based; procedure, shortened: as §3
[21] = Intrinsic clearance in mouse liver microsomes; type: ADME, Microsome; settings: read-out: CLH
[22] = Cytotoxicity in human HepAD38 cells assessed as induction of cell killing; type: cell-based
Hepatitis B virus [23] = assay: Antiviral activity against HBV infected in human HepAD38 cells assessed as reduction in viral DNA levels incubated for 6 days by PCR analysis; type: functional, organism-based; settings: HePAD38, 144 h
Hepatitis B virus [24] = assay: Antiviral activity against HBV infected in human HepG2.A64 cells containing reverse transcriptase L180M/T184L/M204V mutant assessed as reduction in viral replication incubated for 6 days by PCR analysis; type: functional, organism-based; settings: HepG2.A64, 144 h
Procedure, shortened: (§4)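 Wild-type HBV replication measured in HepAD38 and HepG2.2.15 cells, lamivudine/entecavir-resistant HBV in HepG2.A64 cells (rtL180M+rtT184L+rtM204V) and multidrug-resistant HBV in HepG2.1403F cells (rtL180M+rtM204V+rtS202G+rtN236T). Read-out is reduction of HBV DNA. EC50 is reported as mean ± SD.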

[25] = Selectivity index, ratio of CC50 for cytotoxicity in human HepAD38 cells assessed as induction of cell killing to EC50 for antiviral activity against HBV infected in human HepAD38 cells assessed as reduction in viral DNA levels incubated for 6 days by PCR analysis; type: toxicity, cell-based; settings: read-out: Ratio CC50/EC50
Hepatitis B virus [26] = assay: Inhibition of HBsAg secretion in HBV infected human HepAD38 cells at 2 uM for 4 days by ELISA; type: functional, organism-based
Procedure, shortened: (§5)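 HepAD38 or HepG2.2.15 cells were treated at 2 µM for 4 days, with medium replaced every 2 days. Intracellular and extracellular DNA and RNA were quantified by qPCR or qRT-PCR, and HBeAg and HBsAg by ELISA. Results were compared with DMSO vehicle as mean ± SD, using a two-tailed t-test.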

Hepatitis B virus [27] = assay: Antiviral activity against HBV infected in human HepAD38 cells assessed as inhibition of intracellular viral RNA accumulation at 2 uM for 4 days by qPCR or qRT-PCR relative to control; type: functional, organism-based; procedure, shortened: as §5
[28] = Cytotoxicity in human HepG2 cells assessed as induction of cell killing; type: cell-based
[29] = Half life in C57BL/6 mouse at 20 mg/kg, iv measured from 5 mins to 24 hrs by HPLC analysis; type: ADME, organism-based; settings: in vivo; procedure, shortened: as §2
Hepatitis B virus [30] = assay: Inhibition of HBsAg secretion in HBV infected human HepG2.2.15 cells at 2 uM for 4 days by ELISA; type: functional, organism-based; settings: HepG2 2.2.15; procedure, shortened: as §5
[31] = AUC in C57BL/6 mouse liver at 20 mg/kg, iv measured from 5 mins to 24 hrs by HPLC analysis; type: ADME, organism-based; design: time lower 0.083 hr, dose 20 mg/kg, time upper 24 hr, route intravenous; settings: in vivo; procedure, shortened: as §2
Hepatitis B virus [32] = assay: Antiviral activity against HBV genotype D in hydrodynamic injection-based C57BL/6 mouse model of HBV infection assessed as inhibition of serum HBV DNA level at 100 mg/kg, po dosed twice daily for 7 days by real-time PCR analysis; type: functional, organism-based
Hepatitis B virus [33] = assay: Antiviral activity against HBV infected in human HepG2.2.15 cells assessed as inhibition of intracellular viral RNA accumulation at 2 uM for 4 days by qPCR or qRT-PCR relative to control; type: functional, organism-based; settings: HepG2 2.2.15; procedure, shortened: as §5
Hepatitis B virus [34] = assay: Antiviral activity against HBV infected in human HepG2.2.15 cells assessed as reduction in viral DNA levels incubated for 6 days by PCR analysis; type: functional, organism-based; settings: HepG2 2.2.15, 144 h
Hepatitis B virus [35] = assay: Antiviral activity against HBV genotype D in hydrodynamic injection-based C57BL/6 mouse model of HBV infection assessed as inhibition of serum HBV DNA level at 50 mg/kg, po dosed twice daily for 7 days by real-time PCR analysis; type: functional, organism-based
Hepatitis B virus [36] = assay: Antiviral activity against HBV infected in human HepAD38 cells assessed as inhibition of intracellular viral DNA accumulation at 2 uM for 4 days by qPCR or qRT-PCR relative to control; type: functional, organism-based; procedure, shortened: as §5
Hepatitis B virus [37] = assay: Antiviral activity against multidrug-resistant HBV infected in human HepG2.1403F cells assessed as reduction in viral replication incubated for 6 days by PCR analysis; type: functional, organism-based; settings: 144 h; procedure, shortened: as §4
Hepatitis B virus [38] = assay: Antiviral activity against HBV genotype D in hydrodynamic injection-based C57BL/6 mouse model of HBV infection assessed as inhibition of liver HBV DNA level at 50 mg/kg, po dosed twice daily for 7 days by real-time PCR analysis; type: functional, organism-based
Hepatitis B virus [39] = assay: Antiviral activity against HBV genotype D in hydrodynamic injection-based C57BL/6 mouse model of HBV infection assessed as inhibition of HBV replication at 50 mg/kg, po dosed once daily for 7 days by real-time PCR analysis; type: functional, organism-based
Hepatitis B virus [40] = assay: Antiviral activity against HBV infected in human HepG2.2.15 cells assessed as inhibition of intracellular viral DNA accumulation at 2 uM for 4 days by qPCR or qRT-PCR relative to control; type: functional, organism-based; settings: HepG2 2.2.15; procedure, shortened: as §5
[41] = Clearance in C57BL/6 mouse at 20 mg/kg, iv measured from 5 mins to 24 hrs by HPLC analysis; type: ADME, organism-based; settings: in vivo; procedure, shortened: as §2
[42] = AUC in C57BL/6 mouse plasma at 20 mg/kg, iv measured from 5 mins to 24 hrs by HPLC analysis; type: ADME, organism-based; design: dose 20 mg/kg, time upper 24 hr, time lower 0.083 hr, route intravenous; procedure, shortened: as §2
Hepatitis B virus [43] = assay: Antiviral activity against HBV genotype D in hydrodynamic injection-based C57BL/6 mouse model of HBV infection assessed as inhibition of liver HBV DNA level at 100 mg/kg, po dosed twice daily for 7 days by real-time PCR analysis; type: functional, organism-based

solubility [1]: 7600 µg/mL | AUC [2]: 21100 ng·h/mL | Cmax [3]: 3.73 µM | Drug uptake [4]: > 10 nmol/g | Tmax [5]: 120 min | solubility [6]: 8130 µg/mL | AUC [7]: 7010 ng·h/mL | bioavailability [8]: 132% | solubility [9]: 31 µg/mL | Cmax [10]: 40 nmol/g | bioavailability [11]: 87.6% | solubility ([12]; phosphate buffer, read-out: solubility): 6650 µg/mL | AUC [13]: 306 nmol·h/g | half-life [14]: 47 min | Tmax [15]: 60 min | Cmax [16]: 8.84 µM | AUC [17]: 482 nmol·h/g | Cmax [18]: 59 nmol/g | Tmax [19]: 240 min | Tmax [20]: 60 min
Structure (SMILES): Cc1cc(Nc2nn(C3CC3)c3cnc(S(=O)(=O)N4CCC(OC(=O)CN(C)C)CC4)cc23)ccc1F.O=C(O)CC(O)(CC(=O)O)C(=O)O

Structure (SMILES): Cc1cc(Nc2nn(C3CC3)c3cnc(S(=O)(=O)N4CCC(O)CC4)cc23)ccc1F
microsomal CLint [21]: 10.3 µL/min/mg | CC50 [22]: > 100000 nM | EC50 (Hepatitis B virus [23]): 34 nM | Cmax [3]: 1.19 µM | Drug uptake [4]: > 10 nmol/g | Tmax [5]: 30 min | EC50 (Hepatitis B virus [24]): 0.25 nM | selectivity ratio at 144 h [25]: > 2940 | inhibition (Hepatitis B virus [26]): inactive | AUC [7]: 1580 ng·h/mL | inhibition (Hepatitis B virus [27]): Active | CC50 [28]: > 100000 nM | half-life [29]: 37.8 min | inhibition (Hepatitis B virus [30]): inactive | AUC [31]: 62 nmol·h/g | Activity (Hepatitis B virus [32]): inactive | inhibition (Hepatitis B virus [33]): Active | EC50 (Hepatitis B virus [34]): 3.5 nM | Activity (Hepatitis B virus [35]): inactive | Cmax [10]: 32 nmol/g | inhibition (Hepatitis B virus [36]): Active | EC50 (Hepatitis B virus [37]): 0.33 nM | Activity (Hepatitis B virus [38]): inactive | bioavailability [11]: 12% | solubility ([12]; BLD = below limit of detection): Bld | AUC [13]: 142 nmol·h/g | Activity (Hepatitis B virus [39]): inactive | Tmax [15]: 30 min | inhibition (Hepatitis B virus [40]): Active | clearance [41]: 2.33 mL/min | AUC [42]: 2600 ng·h/mL | Activity (Hepatitis B virus [43]): inactive
